Compound activity from PubChem.
Only some compounds are listed: those with a hit (about 2.3% of all), similar ones and a draw of the others.
EWS-Fli inh = inhibitors of EWS/Fli oncoprotein transcriptional activity; AID 651661; A673 NR0B1-luciferase reporter, viability-normalised; inhibition, % at 12.6 µM; actives 0.67% (n = 350,000);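 active = mean inhibition of at least 50% after viability correction, with every replicate also passing that limit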;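 also: firefly luciferase signal divided by Alamar Blue viability fluorescence both relative to DMSO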
TROY signal inh = inhibitors of TROY-dependent NF-kB signaling; Q293 LMP1-TROYcd NF-kB luciferase reporter, 4 h; inhibition, % at 10 µM; AID 1347056; actives 0.98% (n = 360,000);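 active = compounds whose plate-normalised and pattern-corrected inhibition of the luciferase reporter signal at the single screening dose is 50% or more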
LGR2 inh = blocks bursicon-induced cAMP signaling via Drosophila LGR2. actives 0.35% (n = 380,000). HEK293 LGR2, CRE-luciferase, bursicon-stimulated, 4 h. inhibition, % at 9.99 µM;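 active = drop in luminescence signal, shown as inhibition above about 50% in the replicate tests, limit read from the data, passing the limit was not always enough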;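 also: agonist challenge used bursicon conditioned medium at about half maximal strength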
FN deposit inh = fibronectin deposition inhibition; AH1F fibroblasts, Alexa488-fibronectin deposition fluorescence, overnight; inhibition, % at 12.6 µM; actives 0.086% (n = 350,000);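 active = mean inhibition across replicates of 30% or more, regardless of how many single replicates reach that level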;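 also: positive control wells lacked labelled fibronectin entirely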
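Material: AH1F fibroblasts assembling fluorescent fibronectin matrix; amount: 10000 AH1F cells/well; medium: DMEM, 2% serum; reagent: Alexa488-fibronectin, 24 nM final in well; dosing: single compound dose, delivered by pin transfer; incubation: 1 h adhesion, overnight exposure; detection: fluorescence after three HBSS washes, excitation 485 nm, emission 525 nm; measure: fibronectin deposition inhibition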
TWEAK-Fn14 inh = inhibitors of TWEAK-Fn14 interaction signaling; inhibition, % at 10 µM; actives 2% (n = 360,000); AID 1159606; TWEAK-stimulated Fn14 reporter cells, luciferase luminescence, 8 h; in the data active = inhibition above about 50%
Xi reactivation = activators of X-chromosome reactivation in mouse fibroblasts | activation, % at 7.58 µM | XiGFP mouse fibroblasts, % GFP-positive cells imaging, 3 d; cells co-treated with 5-aza-dC sensitizer; scaled so ellipticine positive control = 100% | actives 0.055% (n = 360,000);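 active = mean normalized replicate activation at least 10% and every replicate at or above 10%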;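 also: 0% = median of on-plate neutral control wells and 100% = ellipticine 6 µM median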
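Material: SV40-immortalized XiGFP fibroblast cells, line 68-5-11 | Buffer or medium: DMEM containing 5-aza-dC | Dosing: One concentration, pinned | Times: 3 d treatment, 15 min room-temperature fixation | Controls: Ellipticine 6 µM positive control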
An asterisk follows results filed as active; . = not tested or not shown; ! = not confirmed by another sample.

SMILES	EWS-Fli inh	TROY signal inh	LGR2 inh	FN deposit inh	TWEAK-Fn14 inh	Xi reactivation
Cc1nnc(N(CCC#N)CCC#N)s1	.	.	.	.	84.8*	.
CCCOc1ccc(/C=N/NC(=S)Nc2ccccc2[N+](=O)[O-])c(O)c1	.	.	83.5*	8.5	.	0.9
COc1ccc(NC(=O)N(C)C[C@@H]2Oc3ccc(N(C)C)cc3C(=O)N([C@@H](C)CO)C[C@H]2C)cc1	.	.	-28.9	-10.8	.	-0.3
O=C(c1ccc(S(=O)(=O)Cc2ccccc2Cl)c([N+](=O)[O-])c1)N1CCN(c2ccccn2)CC1	9.0	37.6	48.7	12.0	68.8*	-0.2
c1ccc(-c2cn3nc4c(nc3n2)CCCC4)cc1	.	6.1	68.4*	.	-0.7	.
Cc1c(CN(C)C)c2c(n1C)C(=O)c1ccc(Br)cc1-2	.	-8.5	.	-0.3	-28.5	.
CCNC(=S)NNC(=O)c1cc(-c2cccc(OC)c2)nc2ccccc12	.	-33.8	-4.0	0.2	-40.2	0.2
CC1CCN(c2ccc(-c3cccs3)nn2)CC1	88.9*	66.3*	74.8*	-0.4	104.6*	0.1
CC(C)C[C@@H](CN1CCCC1CN1C(=S)NC[C@@H]1Cc1ccc(O)cc1)N1C[C@H](Cc2ccc(O)cc2)N(CCc2ccccc2)C1=S (stereo partly specified)	7.3	24.9	6.1	.	64.6*	0.0
CCCOc1ccc(/C=N/Nc2cccc([N+](=O)[O-])c2)c(O)c1	.	-58.4	-79.6	1.8	-9.5	0.0
CC(C)c1ccc(/C=N/Nc2ccc(C(=O)O)cc2)cc1	74.7*	56.9*	.	2.2	92.0*	0.0
COc1cc(OC)cc(-c2cc3ccccc3c(=O)o2)c1	-55.8	-53.8	-59.5	-3.0	-30.2	0.4
CC(Oc1ccccc1)C(=O)Nc1nc(-c2ccncc2)cs1 (stereo unspecified)	4.8	8.1	-3.0	15.4	15.9	0.2
C=C(C)COc1ccc(-c2[nH]ncc2-c2ccc(OC)cc2)c(O)c1	-0.3	42.4	0.6	26.0	55.5*	0.5
COc1ccc(/C=N\n2nnc3ccccc32)cc1	.	45.2	.	1.1	90.0*	.
COc1ccc(Nc2nc(-c3cccs3)nc3ccccc23)cc1S(=O)(=O)N1CCOCC1	3.0	26.7	16.1	0.8	97.3*	-0.1
CN(C)c1ccc(/C=C/c2nc3ccccc3c(=O)[nH]2)cc1	78.8*	69.7*	90.7*	-7.9	87.7*	0.0
C[C@H](CO)N1C[C@H](C)[C@@H](CN(C)C(=O)Nc2cccc3ccccc23)OCCCC[C@H](C)Oc2ccc(NS(=O)(=O)c3ccc(F)cc3)cc2C1=O	19.1	.	16.5	3.5	.	0.4
Cc1cccc(S(=O)(=O)N2C[C@@H]3N[C@H](C2)C3c2ccc(-c3cccnc3)cc2)c1 (stereo partly specified)	-2.6	.	6.3	6.0	.	0.0
Cc1cc(C(=O)Cn2nc(C(=O)O)c3ccccc3c2=O)c(C)n1C1CC1	-37.5	-7.3	-41.6	2.5	13.1	0.1
N#Cc1c(-c2ccccc2)nc(SCC(=O)N2c3ccccc3Sc3ccccc32)[nH]c1=O	10.6	55.0*	0.8	-14.1	-27.6	0.2
CC(C)(C)OC(=O)NCc1ccc(CNC(=O)c2ncn(Cc3ccccc3)c2C(=O)NCc2ccc(CNC(=O)OC(C)(C)C)cc2)cc1	2.5	11.6	.	-2.7	-23.2	0.0
Cc1noc(C)c1S(=O)(=O)Nc1ccc2c(c1)C(=O)N([C@@H](C)CO)C[C@H](C)[C@H](CN(C)S(=O)(=O)c1c(C)noc1C)OCCCC[C@@H](C)O2	4.5	.	10.7	-0.1	.	0.0
COc1ccc2c3c(n(C)c2c1)[C@H](CO)N(C(=O)CC1CC1)CC31CCN(C(=O)C2CC2)CC1	-2.7	.	5.5	.	.	0.5
CC(=O)OC[C@]1(OC(C)=O)C[C@@]23CC[C@H]4[C@@](C)(CCC[C@@]4(C)C(=O)O)[C@@H]2CC[C@@H]1C3	5.9	8.3	.	3.9	-1.7	0.0
SMILES	EWS-Fli inh	TROY signal inh	LGR2 inh	FN deposit inh	TWEAK-Fn14 inh	Xi reactivation
CNC(=O)C[C@H]1CC[C@H]2[C@@H](COC[C@H](O)CN2C(=O)c2ccc3c(c2)OCO3)O1	.	.	22.7	-3.1	.	-0.1
COc1ccc(C(=O)c2ccc(N3CCN(C(=O)c4ccc(F)cc4)CC3)c(F)c2)cc1Br	.	43.9	.	.	61.4*	.
COc1cc2c(cc1OC)C(C)N(C(=O)c1nccnc1C(=O)O)CC2 (stereo unspecified)	0.9	-2.2	-3.8	9.1	4.7	-0.1
OC(COCC(F)(F)C(F)(F)C(F)(F)C(F)F)Cn1c2ccc(Cl)cc2c2cc(Cl)ccc21 (stereo unspecified)	.	56.5*	.	.	64.4*	.
O=[N+]([O-])c1cc(S(=O)(=O)Nc2cccc(C(F)(F)F)c2)ccc1-n1nnc2ccccc21	.	57.8*	.	.	13.6	.
CC(C)NC(=O)N(C)C[C@H]1Oc2ncc(-c3cccc(C#N)c3)cc2C(=O)N([C@@H](C)CO)C[C@@H]1C	-5.4	.	12.2	0.0	.	-1.0
CSc1nc(N2CCOCC2)c2c(c1C#N)CCCCC2	.	-1.9	1.9	.	93.0*	.
Nc1ccc(-c2nc3ccc(N)cc3[nH]2)cc1	1.8	-6.0	-39.4	-11.1	1.9	0.1
